GASC1 inh: inhibitors of human demethylase GASC-1 KDM4C. Q9H3R0. GST-KDM4C 2-372, H3K9me3 peptide, LANCE TR-FRET. inhibition, % at 12.5 µM. actives 0.15% (n = 96,000). AID 720574;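 active means mean replicate inhibition above about 25%, with at least 55% of replicates also reaching it, limit read from the data, passing the limit was not always enough; inconclusive means only one of those two conditions met; inactive means neither condition met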
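Test system: N-terminal GST-fused human GASC-1 (KDM4C) fragment, residues 2-372; quantity: GASC-1 enzyme at 10 nM final in reaction; dosing: single dose; schedule: 30 min demethylation and 1 h detection at room temperature; signal: LANCE TR-FRET, excitation 340 nm, emissions 618 and 671 nm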
Pf Dd2 growth: blocks growth of Plasmodium falciparum Dd2 parasites. P. falciparum Dd2 growth, SYBR Green, 72 h; stronger effect = lower value. activity change, % at 10 µM. actives 2.3% (n = 94,000). AID 1159554; in the data active means activity change below about -80%; inconclusive means no clear call, values can overlap the other calls
IDH1 R132H inh: inhibitors of human IDH1 R132H | O75874 | IDH1 R132H reductase, diaphorase/resazurin fluorescence, 60 min | inhibition, % at 10 µM | actives 0.18% (n = 70,000) | AID 624101; in the data active means inhibition above about 34%; inconclusive means no clear call, values can overlap the other calls; inactive means below about 11%;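 further: 0% = DMSO and 100% = no enzyme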
Target sequence (O75874 whole entry R132H): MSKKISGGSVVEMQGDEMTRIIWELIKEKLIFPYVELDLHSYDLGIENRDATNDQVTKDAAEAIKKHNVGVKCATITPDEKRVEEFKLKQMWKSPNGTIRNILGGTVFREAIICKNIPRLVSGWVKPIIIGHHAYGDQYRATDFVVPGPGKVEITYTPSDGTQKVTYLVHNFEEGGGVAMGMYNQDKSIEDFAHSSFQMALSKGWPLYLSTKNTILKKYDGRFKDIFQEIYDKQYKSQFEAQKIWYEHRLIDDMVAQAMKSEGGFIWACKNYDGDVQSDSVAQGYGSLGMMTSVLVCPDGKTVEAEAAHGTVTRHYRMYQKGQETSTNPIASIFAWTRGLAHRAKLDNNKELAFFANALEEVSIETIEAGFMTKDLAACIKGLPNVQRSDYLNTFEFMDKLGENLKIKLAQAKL
T cruzi growth-1: T. cruzi proliferation inhibition; actives 5.9% (n = 77,000); inhibition, % at 8.34 µM; T. cruzi beta-gal in NIH3T3, GalScreen luminescence, 90 h;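 active means mean inhibition above about 93%, with at least 55% of replicates each passing it, limit read from the data, passing the limit was not always enough; inconclusive means only one of those two conditions holds; inactive means neither condition holds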
T cruzi growth-2: Trypanosoma cruzi proliferation inhibition. shares compounds with T cruzi growth-1. T. cruzi beta-gal in NIH3T3, GalScreen luminescence, 90 h. inhibition, % at 8.35 µM. actives 72% (n = 5,600). AID 651739;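 active means mean replicate inhibition above about 95% and at least 55% of replicates individually reaching it, limit read from the data; inconclusive means only one of the two criteria is met; inactive means neither criterion is met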
T cruzi growth-3: blocks T. cruzi growth in NIH3T3 host cells; AID 651740; shares compounds with T cruzi growth-1; inhibition, % at 2.09 µM; actives 21% (n = 5,600); T. cruzi beta-gal in NIH3T3, GalScreen luminescence, 90 h;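 active means mean inhibition above about 95%, with at least 55% of replicates also reaching it, limit read from the data; inconclusive means meets just one of the two conditions; inactive means meets neither condition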;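 further: plate controls were neutral control median for no effect and positive control median for full effect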
3T3 cytotox: NIH/3T3 (mouse) viability loss | shares compounds with T cruzi growth-1 | NIH/3T3 viability, CellTiter-Glo ATP luminescence, 90 h | cytotoxicity (signal decrease), % at 8.35 µM | actives 14% (n = 5,600) | AID 651742;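 active means mean signal decrease across replicates above about 35% based on untreated-well scatter, with enough replicates individually passing, limit read from the data; inconclusive means no rule stated though some were filed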;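 further: 0% = median of neutral control wells and 100% = median of positive control wells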
NIH3T3 tox 2: NIH/3T3 (mouse) viability loss. shares compounds with T cruzi growth-1. NIH/3T3 viability, CellTiter-Glo ATP luminescence, 90 h. inhibition, % at 24.9 µM. actives 56% (n = 5,600). AID 651744;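 active means mean loss of cell viability signal at or above a set limit, and enough replicates individually reaching it; inconclusive means meets only the mean limit or only the replicate share; inactive means meets neither condition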;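 further: 0% = median of neutral control wells and 100% = median of positive control wells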
The depositor's hits bear a star; ? = inconclusive; / = not tested or not shown; ! = a repeat was not active. Only some compounds are listed: those with a hit (about 5.8% of all), similar ones and a draw of the others.

SMILES	GASC1 inh	Pf Dd2 growth	IDH1 R132H inh	T cruzi growth-1	T cruzi growth-2	T cruzi growth-3	3T3 cytotox	NIH3T3 tox 2
C[C@H]1CN([C@@H](C)CO)C(=O)c2cc(NS(=O)(=O)c3ccc(F)cc3)ccc2O[C@@H]1CN(C)S(=O)(=O)c1ccc(Cl)cc1	-1	-21	-1	27	/	/	/	/
COc1ccc(C#Cc2ccc3c(c2)O[C@H](CN(C)C(=O)Nc2cccc(OC)c2)[C@H](C)CN([C@@H](C)CO)S3(=O)=O)cc1	-3	-86*	/	116*	111*	104*	13	9
O=C(Nc1cccc(F)c1)N1CCCCN2[C@H](C1)[C@H](c1ccc(C#Cc3ccccc3)cc1)[C@@H]2CO	-2	-23	/	100*	101*	?	15	38*
COc1ccc(S(=O)(=O)N(C)C[C@H]2OCCCC[C@H](C)Oc3ccc(NC(=O)Nc4ccccc4)cc3C(=O)N([C@@H](C)CO)C[C@@H]2C)cc1	7	-76	4	105*	110*	67	18	8
COc1ccc(NC(=O)N(C)C[C@@H]2OCc3ccccc3-c3c(n(C)c4ccccc34)C(=O)N([C@H](C)CO)C[C@@H]2C)c(OC)c1	-1	30	/	17	/	/	/	/
CCC(=O)N1CCCCN2[C@H](CO)[C@H](c3ccc(C#Cc4ccccc4F)cc3)[C@H]2C1	0	-29	/	78	/	/	/	/
COc1ccccc1S(=O)(=O)N(C)C[C@H]1Oc2cc(C#CCC(C)C)ccc2S(=O)(=O)N([C@@H](C)CO)C[C@@H]1C	-1	-70	-2	?	?	114*	24	98*
N#Cc1c(NC(=O)CSc2nnc3c(n2)[nH]c2ccccc23)sc2c1CCCC2	/	/	0	/	/	/	/	/
COc1cccc(C#Cc2ccc([C@H]3[C@H](C#N)N(C(=O)C4CCCC4)[C@H]3CO)cc2)c1	-4	-57	/	/	/	/	/	/
C[C@H]1CCCCO[C@H](CN(C)C(=O)Nc2cccc3ccccc23)[C@@H](C)CN([C@@H](C)CO)C(=O)c2cc(NS(=O)(=O)c3cccs3)ccc2O1	0	-75	/	102*	93	66	-10	-3
C[C@H](CO)N1C[C@H](C)[C@@H](CN(C)C(=O)Nc2ccc(C(F)(F)F)cc2)Oc2c(NC(=O)c3nc4ccccc4s3)cccc2C1=O	0	-35	1	92*	88	70	32	64*
C[C@@H]1CCCCO[C@@H](CN(C)Cc2ccc(C(F)(F)F)cc2)[C@@H](C)CN([C@@H](C)CO)C(=O)c2cc(NC(=O)Nc3cccc4ccccc34)ccc2O1	-3	8	2	?	108*	100*	11	8
N#Cc1c(NC(=O)c2ccc(COc3ccccc3Cl)o2)sc2c1CCCC2	/	/	0	/	/	/	/	/
C[C@H]1CN([C@@H](C)CO)C(=O)c2cccc(NS(C)(=O)=O)c2O[C@@H]1CN(C)S(=O)(=O)c1cccs1	0	-11	0	?	-23	9	15	48*
C/C=C/c1ccc2c(c1)O[C@@H](CN(C)C(=O)Nc1ccc(C(F)(F)F)cc1)[C@H](C)CN([C@H](C)CO)S2(=O)=O	0	-17	3	112*	94	103*	43*	55*
COc1ccc(CN2C[C@@H](C)[C@@H](OC)CN(C)C(=O)c3cc(NC(=O)c4nc5ccccc5s4)ccc3OC[C@@H]2C)cc1	2	-61	0	/	/	/	/	/
CCCNC(=O)[C@H]1[C@H](CO)[C@H]2Cn3c(ccc(C4=CCCC4)c3=O)[C@@H]1N2C(C)=O	5	5	/	-4	/	/	/	/
C[C@@H]1CN([C@H](C)CO)S(=O)(=O)c2ccc(-c3ccncc3)cc2O[C@H]1CN(C)Cc1ccccn1	-2	-31	/	112*	94	?	?	58*
CCOc1ccc(C)cc1S(=O)(=O)NCC1CCCO1 (stereo not given)	/	/	0	/	/	/	/	/
COc1ccc(C#Cc2ccc([C@H]3[C@H]4CN(S(=O)(=O)c5ccccc5)CCCCN4[C@H]3CO)cc2)cc1	-1	-46	/	107*	111*	99*	3	52*
CCOC(=O)c1sc(NC(=O)CSc2nc3c(c(C(F)(F)F)n2)CCCC3)c(C#N)c1C	/	/	0	/	/	/	/	/
O=C(N[C@@H]1CC[C@@H](CC(=O)N2CCOCC2)O[C@@H]1CO)c1ccccn1	2	10	0	-3	/	/	/	/
C[C@@H]1CN([C@@H](C)CO)S(=O)(=O)c2ccc(Br)cc2O[C@H]1CN(C)Cc1cccc(F)c1	2	-25	/	?	98*	92	53*	107*
O=C(c1cccc(F)c1)N1CCCCN2[C@H](CO)[C@@H](c3ccc(-c4ccc(F)cc4)cc3)[C@H]2C1	/	31	/	80	/	/	/	/
C[C@H]1CN([C@@H](C)CO)S(=O)(=O)c2ccc(C#Cc3ccccc3F)cc2O[C@@H]1CN(C)C(=O)Cc1cccnc1	-3	-59	0	81	/	/	/	/
CO[C@@H]1CN(C)C(=O)c2ccc(NC(=O)C3CC3)cc2OC[C@@H](C)N(C(=O)c2ccccn2)C[C@@H]1C	-1	-18	0	40	/	/	/	/
C[C@@H]1CCCCO[C@H](CN(C)Cc2ccncc2)[C@@H](C)CN([C@H](C)CO)C(=O)c2cc(N(C)C)ccc2O1	21	2	4	108*!	59	-10	13	-1
C[C@@H]1CCCCO[C@@H](CN(C)C(=O)Nc2ccccc2)[C@H](C)CN([C@H](C)CO)C(=O)c2cc(NC(=O)NC3CCCCC3)ccc2O1	-1	-48	-3	105*	101*	47	14	11
C[C@H](CO)N1C[C@H](C)[C@H](CN(C)C(=O)Nc2ccc3c(c2)OCO3)Oc2ccc(NC(=O)Nc3ccc(C(F)(F)F)cc3)cc2CC1=O	-2	0	/	39	/	/	/	/
O=C(NCC[C@H]1CC[C@@H](NC(=O)C2CC2)[C@@H](CO)O1)c1cc(Cl)cc(Cl)c1	-1	/	0	/	/	/	/	/
